Sampled rows, rich in hits. Any-hit rate of the full collection: about 2.2%.
PABP FP inh – blocks human PABP binding to poly(A) RNA; P11940; fluorescence polarization; calls only at 35 µM; 1% of 290,000 active; AID 2014;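 note: calls also rest on retests at 20 µM and on dose response follow-up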
eIF4H FP inh – inhibitors of RNA binding by human eIF4H; Q15056; eIF4H fluorescence polarization binding assay; inhibition, % at 35 µM; 0.94% of 290,000 active; AID 2012;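 note: calls also rest on retests at 20 µM and on dose response follow-up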
MLLE-PAM2 inh – blocks PAM2 peptide binding to the PABP1 MLLE domain; inhibition, % at 20 µM; 0.36% of 360,000 active; GST-MLLE / FITC-PAM2 fluorescence polarization; in the data active = inhibition above about 35%, passing the limit was not always enough;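 note: plate controls were DMSO wells with GST-MLLE for no effect and wells lacking GST-MLLE protein for full effect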
VIM-2 inh – inhibitors of Pseudomonas aeruginosa VIM-2 metallo-beta-lactamase | inhibition, % at 5.6 µM | 0.89% of 290,000 active | purified VIM-2, nitrocefin hydrolysis, epi-absorbance fluorescence;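 active = inhibition above the mean of all tested compounds plus 3 SD, cutoff set per screening run, cut at about 7.5% in these data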;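 note: red hydrolysis product quenches plate fluorescence so inhibitors raise well fluorescence; 0% = enzyme with DMSO and 100% = DMSO without enzyme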
IMP-1 inh – inhibitors of Pseudomonas aeruginosa IMP-1 metallo-beta-lactamase; purified IMP-1, nitrocefin hydrolysis, epi-absorbance fluorescence; inhibition, % at 5.6 µM; 0.45% of 290,000 active; AID 1556;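 active = inhibition above the mean plus 3 SD of all compounds in the same screening run, cut at about 4.5% in these data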;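 note: 0% = IMP-1 with DMSO and 100% = DMSO wells lacking enzyme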
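Assay system: purified recombinant IMP-1 beta-lactamase. Input: IMP-1 0.2 nM before substrate addition. Buffer or medium: Zinc- and detergent-supplemented HEPES buffer, pH 7.1. Schedule: 25 °C, 15 min preincubation, 25 min reaction. Signal: Epi-absorbance fluorescence, 480 nm excitation, 530 nm emission. Evaluation: percent inhibition from optical density relative to buffer-blank wells.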
Starred values were filed as active, the others as inactive; i = inactive; ? = inconclusive; nt = no result shown; + = active, no number. Unless noted, the rule behind the calls is not given here.

SMILES	PABP FP inh	eIF4H FP inh	MLLE-PAM2 inh	VIM-2 inh	IMP-1 inh
CCOC(=O)CSc1nc2ccsc2c(=O)[nH]1	+	86.4	-10.7	-1.9	-1.4
COCCc1ccc(OC2(C)CCN(Cc3cccc(OC)c3OC)C2)cc1 (stereo unspecified)	nt	nt	9.2	nt	nt
COc1ccc(-c2csc3nc(-c4cccnc4)nc(Cl)c23)cc1OC	i	1.9	-9.2	11.6*	-3.4
CCCNC(=O)c1nnsc1S(=O)c1ccc(Cl)cc1 (stereo unspecified)	i	-9.6	37.5*	-3.0	-2.5
CC(C)c1nc(C(=O)N2CCCC(N3CCN(c4cccc(Cl)c4)CC3)C2)cs1 (stereo unspecified)	i	4.0	-6.1	-0.9	-3.4
CCCn1c(-c2ccc(F)cc2)n[nH]c1=S	i	-4.8	-15.8	10.1*	-4.0
O=C(NC(NC(=S)Nc1c(Cl)cc(Cl)cc1Cl)C(Cl)(Cl)Cl)OCc1ccccc1 (stereo unspecified)	i	-13.4	38.8*	-0.8	-2.0
Cc1oc(-c2cccs2)nc1CS(=O)CC(=O)NCCCOC(C)C (stereo unspecified)	i	-7.9	19.1	0.1	-1.2
CCCNc1nc2ccccc2c(=O)[nH]1	i	-3.5	11.6	-1.4	-1.7
Cc1c(C(=O)O)cccc1-c1ccc(/C=C2\SC(=O)NC2=O)o1	+	54.5*	-6.0	4.0	0.2
O=C(Nc1nnc(-c2ccccc2)o1)C1CCCN1S(=O)(=O)c1cccs1 (stereo unspecified)	nt	nt	-4.5	nt	nt
CS(=O)(=O)N(Cc1ccccc1)c1ccc(C(=O)NCCSCc2ccco2)cc1	i	18.6	44.8*	-1.8	-0.8
ON=C1c2cc(OCCN3CCCCC3)ccc2-c2ccc(OCCN3CCCCC3)cc21	i	-14.2	3.5	6.2	5.6*
CC(C)CNC(=O)COc1cccc(C(=O)NCc2ccccc2)c1	i	7.0	-4.0	2.2	-1.1
Oc1[nH]c(=S)sc1/C=C1\C(c2ccccc2)=Nc2ccccc21	i	56.9*	-138.0	-3.8	0.9
CCN(CC)c1ccc(C=C2C(=O)OC(c3ccccc3)OC2=O)cc1 (stereo unspecified)	i	-0.7	-126.0	-2.4	-2.5
O=C(O)c1ccc(-c2ccco2)n1Cc1ccccc1	i	34.1	-9.0	1.9	8.8*
CCCc1cc(NCC2CCCO2)n2c(nc3ccccc32)c1C#N (stereo unspecified)	i	-3.0	5.9	8.7*	-0.5
COc1ccc(C(=O)COC(=O)c2cc(S(=O)(=O)NCc3ccccc3)ccc2O)cc1	+	+	-5.0	-2.0	-0.4
CN(CC(=O)NCc1ccncc1)S(=O)(=O)c1ccc2ccccc2c1	i	-3.8	-5.5	-3.4	-4.4
O=C(NC(=S)Nc1ccccc1O)c1ccccc1Cl	i	0.8	43.9*	-3.9	-2.8
CC(=O)c1ccc(NC(=S)NCCc2ccc(S(N)(=O)=O)cc2)cc1	i	5.3	40.4*	0.1	-1.1
CCN(CC)c1ccc(/C=C2\CCC(/C=C(\C#N)C(=O)Nc3ccccc3F)=C2N2CCOCC2)cc1	i	61.3*	-77.8	-5.0	-2.2
C#CCn1cc2c(c1-c1ccccc1)c(=O)n(C)c(=O)n2C	nt	nt	-0.8	nt	nt
CCN(C(=O)CCNC(=O)Cn1cnc2ccccc2c1=O)c1ccccc1F	i	-6.1	6.8	-1.7	-1.5
SMILES	PABP FP inh	eIF4H FP inh	MLLE-PAM2 inh	VIM-2 inh	IMP-1 inh
COc1ccc(OC)c(/C=C2\SC(=S)N(C(C(=O)O)c3ccccc3)C2=O)c1 (stereo unspecified)	i	-13.7	-80.7	4.0	4.8*
Cc1ccc(C(=O)/C=C/c2cc(Br)cc(Br)c2O)o1	i	4.6	-67.2	-5.9	-2.9
Cc1ccc(-c2c(C(=O)Nc3ccccc3C)c(C)[nH]c(=S)c2C#N)o1	i	?	-8.0	-3.8	5.7*
CCN(CC(=O)Nc1c(F)cccc1F)C(=O)c1ccc(Cl)c(S(=O)(=O)N2CCCCC2)c1	i	6.3	-6.9	-0.2	-1.4
Cc1csc(N/N=C/c2ccc(O)c([N+](=O)[O-])c2)n1	+	68.1*	-27.0	-4.3	-3.7
COc1ccc(C2=Nc3cccc4cccc(c34)N2)cc1	i	78.1*	-2.9	-2.7	-1.0
C=CCn1c(O)c(N=NC(=S)Nc2ccccc2F)c2cc(S(=O)(=O)N3CCOCC3)ccc21	i	0.1	41.5*	-4.5	-3.7
Cc1cccc(N(C(=O)c2snc(C(N)=O)c2N)C(C(=O)NC2CCCC2)c2ccco2)c1 (stereo unspecified)	i	11.3	-2.0	0.6	-0.3
COC(=O)c1c(C)[nH]c(C(=O)N2CCN(c3ccc(OC)cc3)CC2)c1C	+	?	nt	-2.4	-1.0

Assay outcomes: PubChem BioAssay, several laboratories
